Tests used:
[1] = target: T1, Muscarinic acetylcholine receptor M2 (Homo sapiens) (UniProt P08172); experiment: In vitro potency at muscarinic M2 receptors of guinea pig heart(atria force).; format: functional; details: Cavia porcellus; target entry is the homologue from another species
T1 sequence (whole entry): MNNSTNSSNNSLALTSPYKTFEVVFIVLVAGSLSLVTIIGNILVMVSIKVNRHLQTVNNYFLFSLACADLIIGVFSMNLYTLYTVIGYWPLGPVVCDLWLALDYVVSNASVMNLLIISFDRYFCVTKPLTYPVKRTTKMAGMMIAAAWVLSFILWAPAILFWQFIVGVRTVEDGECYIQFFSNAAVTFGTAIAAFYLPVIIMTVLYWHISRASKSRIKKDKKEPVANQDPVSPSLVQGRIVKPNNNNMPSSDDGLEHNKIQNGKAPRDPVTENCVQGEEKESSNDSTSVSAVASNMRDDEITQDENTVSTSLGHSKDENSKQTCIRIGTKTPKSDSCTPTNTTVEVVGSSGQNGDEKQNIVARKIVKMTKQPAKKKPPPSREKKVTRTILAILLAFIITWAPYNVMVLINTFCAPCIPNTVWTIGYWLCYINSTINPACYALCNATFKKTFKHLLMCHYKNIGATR

[2] = target: Muscarinic acetylcholine receptor M3 (Cavia porcellus) (UniProt Q8VH26); experiment: In vitro potency at muscarinic M3 receptors of guinea pig ileum.; format: functional, tissue-based
Muscarinic acetylcholine receptor M3 (Cavia porcellus), sequence (Q8VH26 1-587): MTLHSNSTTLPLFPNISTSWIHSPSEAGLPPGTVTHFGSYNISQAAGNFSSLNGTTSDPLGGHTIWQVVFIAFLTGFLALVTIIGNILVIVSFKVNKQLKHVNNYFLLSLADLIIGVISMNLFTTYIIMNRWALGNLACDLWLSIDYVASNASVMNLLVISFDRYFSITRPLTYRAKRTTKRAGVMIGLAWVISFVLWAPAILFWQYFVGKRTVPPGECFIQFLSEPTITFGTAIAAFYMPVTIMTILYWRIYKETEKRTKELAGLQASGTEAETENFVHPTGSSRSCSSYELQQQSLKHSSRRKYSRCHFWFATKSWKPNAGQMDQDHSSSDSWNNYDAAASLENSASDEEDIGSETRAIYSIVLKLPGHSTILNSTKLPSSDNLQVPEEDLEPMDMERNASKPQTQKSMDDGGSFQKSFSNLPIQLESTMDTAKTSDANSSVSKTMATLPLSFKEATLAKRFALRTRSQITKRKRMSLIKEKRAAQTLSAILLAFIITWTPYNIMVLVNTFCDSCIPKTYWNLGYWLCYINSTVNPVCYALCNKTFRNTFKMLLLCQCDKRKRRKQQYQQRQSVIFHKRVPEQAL

[3] = target: T1, Muscarinic acetylcholine receptor M2 (Homo sapiens); experiment: In vitro potency at muscarinic M2 receptors of guinea pig heart relative to muscarine.; format: functional; details: Cavia porcellus; target entry is the homologue from another species
[4] = target: Muscarinic acetylcholine receptor M3 (Cavia porcellus) (UniProt Q8VH26); experiment: In vitro potency at muscarinic M3 receptors of guinea pig bladder.; format: functional
Outline: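 Guinea pig bladder longitudinal strip (2 mm wide, urethra to apex) in ileum PSS at 37 °C with isometric recording; 30 min equilibration, then the ileum protocol.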

[5] = target: Muscarinic acetylcholine receptor M3 (Cavia porcellus) (UniProt Q8VH26); experiment: In vitro potency at muscarinic M3 receptors of guinea pig bladder relative to muscarine..; format: functional
[6] = target: Muscarinic acetylcholine receptor M3 (Cavia porcellus) (UniProt Q8VH26); experiment: Efficacy for muscarinic receptors in guinea pig bladder relative to muscarine.; format: functional
[7] = target: Muscarinic acetylcholine receptor M3 (Cavia porcellus) (UniProt Q8VH26); experiment: Affinity for muscarinic receptors in guinea pig bladder relative to muscarine.
[8] = target: T1, Muscarinic acetylcholine receptor M2 (Homo sapiens); experiment: In vitro potency at muscarinic M2 receptors of guinea pig heart(atria rate).; format: functional; details: Cavia porcellus; target entry is the homologue from another species
[9] = target: Muscarinic acetylcholine receptor M3 (Cavia porcellus) (UniProt Q8VH26); experiment: % receptor occupied at ED50 on guinea pig bladder
[10] = target: T1, Muscarinic acetylcholine receptor M2 (Homo sapiens); experiment: Efficacy for muscarinic receptors in guinea pig heart(atria rate) relative to muscarine.; format: functional; details: Cavia porcellus; target entry is the homologue from another species
[11] = target: Muscarinic acetylcholine receptor M3 (Cavia porcellus) (UniProt Q8VH26); experiment: Efficacy for muscarinic receptors in guinea pig ileum relative to muscarine.; format: functional, tissue-based
[12] = target: T1, Muscarinic acetylcholine receptor M2 (Homo sapiens); experiment: Dissociation constant at guinea pig heart(atria force).; format: functional; details: Cavia porcellus; target entry is the homologue from another species
[13] = target: T1, Muscarinic acetylcholine receptor M2 (Homo sapiens); experiment: Affinity for muscarinic receptors in guinea pig heart(atria force) relative to muscarine.; details: Cavia porcellus; target entry is the homologue from another species
[14] = target: Muscarinic acetylcholine receptor M3 (Cavia porcellus) (UniProt Q8VH26); experiment: Affinity for muscarinic receptors in guinea pig ileum relative to muscarine.; format: tissue-based
[15] = target: T1, Muscarinic acetylcholine receptor M2 (Homo sapiens); experiment: Dissociation constant at guinea pig heart(atria rate).; format: functional; details: Cavia porcellus; target entry is the homologue from another species
[16] = target: Muscarinic acetylcholine receptor M3 (Cavia porcellus) (UniProt Q8VH26); experiment: % receptor occupied at ED50 on guinea pig ileum; format: tissue-based
[17] = target: T2, Muscarinic acetylcholine receptor M1 (Homo sapiens) (UniProt P11229); experiment: Potency at ganglionic M1 receptors mediating tachycardia to increase the heart rate in pithed rat; format: functional, tissue-based
T2 sequence (whole entry): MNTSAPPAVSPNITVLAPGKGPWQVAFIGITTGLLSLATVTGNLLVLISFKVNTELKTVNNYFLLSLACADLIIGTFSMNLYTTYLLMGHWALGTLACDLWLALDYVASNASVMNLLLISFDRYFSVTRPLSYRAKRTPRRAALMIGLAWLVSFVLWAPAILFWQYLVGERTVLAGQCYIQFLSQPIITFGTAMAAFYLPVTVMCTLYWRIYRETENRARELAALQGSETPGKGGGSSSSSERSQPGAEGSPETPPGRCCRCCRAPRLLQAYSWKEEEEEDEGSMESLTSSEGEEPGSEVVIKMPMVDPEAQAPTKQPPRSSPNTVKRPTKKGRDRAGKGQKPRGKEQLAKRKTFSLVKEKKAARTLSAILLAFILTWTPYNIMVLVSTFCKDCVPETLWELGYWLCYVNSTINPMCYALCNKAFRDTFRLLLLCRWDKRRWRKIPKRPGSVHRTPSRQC
Outline: (§1)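 Pithed rats, artificially respired at 60 cycles/min, 1 mL/100 g, with heparin 150 IU/kg iv, at about 37 °C. Heart rate came from the carotid pressure pulse after at least 30 min stabilisation. Agonists in 0.9% saline were given iv at 0.1 mL/100 g, one curve per preparation. ED50 was read graphically. Antagonists (pirenzepine 50 µg/kg, methoctramine 300 µg/kg iv) were given 20 min beforehand.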

[18] = target: T1, Muscarinic acetylcholine receptor M2 (Homo sapiens); experiment: Affinity for muscarinic receptors in guinea pig heart(atria rate) relative to muscarine.; details: Cavia porcellus; target entry is the homologue from another species
[19] = target: Muscarinic acetylcholine receptor M3 (Cavia porcellus) (UniProt Q8VH26); experiment: In vitro potency at muscarinic M3 receptors of guinea pig ileum relative to muscarine..; format: functional, tissue-based
[20] = target: T1, Muscarinic acetylcholine receptor M2 (Homo sapiens); experiment: Efficacy for muscarinic receptors in guinea pig heart(atria force relative to muscarine.; format: functional; details: Cavia porcellus; target entry is the homologue from another species
[21] = target: T1, Muscarinic acetylcholine receptor M2 (Homo sapiens); experiment: Potency at cardiac M2 receptors mediating bradycardia to decrease the heart rate in pithed rat; format: functional, tissue-based; outline: as §1
[22] = target: T1, Muscarinic acetylcholine receptor M2 (Homo sapiens); experiment: % receptor occupied at ED50 on guinea pig heart(atria rate); details: Cavia porcellus; target entry is the homologue from another species
[23] = target: Muscarinic acetylcholine receptor M3 (Cavia porcellus) (UniProt Q8VH26); experiment: Dissociation constant at muscarinic M3 receptors of guinea pig bladder.
[24] = target: Muscarinic acetylcholine receptor M3 (Cavia porcellus) (UniProt Q8VH26); experiment: Dissociation constant at muscarinic M3 receptors of guinea pig ileum.; format: tissue-based
[25] = target: T1, Muscarinic acetylcholine receptor M2 (Homo sapiens); experiment: % receptor occupied at ED50 on guinea pig heart(atria force); details: Cavia porcellus; target entry is the homologue from another species
[26] = target: Muscarinic acetylcholine receptor M3 (Cavia porcellus) (UniProt Q8VH26); details: Ileum
[27] = target: Muscarinic acetylcholine receptor M3 (Cavia porcellus) (UniProt Q8VH26); experiment: % muscarinic acetylcholine receptor M3 occupied at ED50 on guinea pig ileum; format: tissue-based
[28] = target: Muscarinic acetylcholine receptor M3 (Cavia porcellus) (UniProt Q8VH26); details: Ileum; remark: listed apart in the source
[29] = target: Muscarinic acetylcholine receptor M3 (Cavia porcellus) (UniProt Q8VH26); experiment: % muscarinic acetylcholine receptor M3 occupied at ED50 on guinea pig bladder
[30] = target: Muscarinic acetylcholine receptor M3 (Cavia porcellus) (UniProt Q8VH26); details: Ileum; remark: listed apart in the source

## C[C@@H]1O[C@@H](C[N+](C)(C)C)C[C@H]1F
[1]
  -Log ED50: 5.59
[2]
  -Log ED50: 5.93
[3]
  Intrinsic activity: 0.97
[4]
  -Log ED50: 4.45
[5]
  Intrinsic activity: 0.74

## C[C@@H]1O[C@H](C[N+](C)(C)C)C[C@@H]1F
[1]
  -Log ED50: 4.43
[2]
  -Log ED50: 5.02
[3]
  Intrinsic activity: 0.76
[4]
  -Log ED50: 3.74
[5]
  Intrinsic activity: 0.76

## C[C@@H]1O[C@H](C[N+](C)(C)C)C[C@H]1F
[6]
  Relative efficacy: 1.54
[7]
  Relative affinity: 0.59
[8]
  -Log ED50: 6.87
[9]
  Receptor occupied: 5.11%
[10]
  Relative efficacy: 0.21
[1]
  PD2: 6.73
[11]
  Relative efficacy: 2.96
[2]
  PD2: 7.36
[12]
  -Log KD: 4.67
[13]
  Relative affinity: 0.93
[14]
  Relative affinity: 0.59
[3]
  Intrinsic activity: 0.98
[15]
  -Log KD: 5.77
[16]
  Receptor occupied: 2.24%
[17]
  ED50: 0.0045 mg/kg
[18]
  Relative affinity: 14.5
[19]
  Intrinsic activity: 0.95
[20]
  Relative efficacy: 1.17
[21]
  ED50: 0.0235 mg/kg
[22]
  Receptor occupied: 7.36%
[23]
  -Log KD: 4.39
[24]
  -Log KD: 5.72
[4]
  PD2: 5.66
[25]
  Receptor occupied: 0.86%
[5]
  Intrinsic activity: 0.88

## C[C@@H]1O[C@H](C[N+](C)(C)C)C[C@H]1O (racemic)
[26]
  -Log KD: 5.95
[27]
  Receptor occupied: 6.62%
[28]
  PD2: 5.69
[29]
  Receptor occupied: 7.85%
[30]
  PD2: 7.1

## C[C@@H]1O[C@@H](C[N+](C)(C)C)C[C@@H]1F
[1]
  -Log ED50: 4.07
[2]
  -Log ED50: 4.64
[3]
  Intrinsic activity: 0.72
[4]
  -Log ED50: 3.92
[5]
  Intrinsic activity: 0.52
